Experiments:
[1] = target: T1, Receptor-type tyrosine-protein kinase FLT3 (Homo sapiens, UniProt P36888); test: Displacement of [33P]ATP from human recombinant FLT3 domain after 20 mins by scintillation counting
T1 sequence (P36888 whole entry): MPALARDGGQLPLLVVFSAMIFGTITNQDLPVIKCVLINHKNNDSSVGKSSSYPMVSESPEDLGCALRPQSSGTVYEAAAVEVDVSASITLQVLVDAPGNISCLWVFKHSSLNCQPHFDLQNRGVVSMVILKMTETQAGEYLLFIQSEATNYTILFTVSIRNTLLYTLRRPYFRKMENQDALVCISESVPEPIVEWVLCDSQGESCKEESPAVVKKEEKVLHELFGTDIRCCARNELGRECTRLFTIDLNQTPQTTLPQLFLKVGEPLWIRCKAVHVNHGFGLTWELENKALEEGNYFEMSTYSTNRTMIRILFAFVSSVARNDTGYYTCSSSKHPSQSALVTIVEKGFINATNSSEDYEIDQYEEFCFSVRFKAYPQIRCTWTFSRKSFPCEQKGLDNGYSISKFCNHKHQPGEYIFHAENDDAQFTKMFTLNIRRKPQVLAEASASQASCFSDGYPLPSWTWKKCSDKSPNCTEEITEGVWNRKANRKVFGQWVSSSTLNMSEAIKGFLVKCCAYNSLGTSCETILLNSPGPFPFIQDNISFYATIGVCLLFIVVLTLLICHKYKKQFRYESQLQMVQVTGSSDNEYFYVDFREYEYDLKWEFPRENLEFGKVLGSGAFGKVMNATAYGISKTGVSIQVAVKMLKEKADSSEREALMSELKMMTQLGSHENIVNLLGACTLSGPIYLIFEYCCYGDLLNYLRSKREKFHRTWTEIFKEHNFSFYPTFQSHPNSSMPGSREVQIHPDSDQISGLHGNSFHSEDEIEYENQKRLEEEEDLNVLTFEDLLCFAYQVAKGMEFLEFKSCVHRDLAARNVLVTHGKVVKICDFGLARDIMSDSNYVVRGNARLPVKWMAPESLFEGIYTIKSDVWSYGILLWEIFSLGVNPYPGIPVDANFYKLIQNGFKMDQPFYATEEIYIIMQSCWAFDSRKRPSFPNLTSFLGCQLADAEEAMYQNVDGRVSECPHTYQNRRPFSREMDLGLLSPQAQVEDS

[2] = target: Mast/stem cell growth factor receptor Kit (Homo sapiens, UniProt P10721); test: Displacement of [33P]ATP from human recombinant c-KIT domain after 20 mins by scintillation counting
How it was run: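 Radiometric kinase assay run in 100 mM HEPES pH 7.5 with 10 mM MgCl2, 25 mM NaCl, 0.01% BSA, 1 mM DTT and 0.5 mg/mL polyE4Y. Enzyme was 5 nM c-KIT with 700 μM 33P-ATP; inhibitor was added from DMSO. The reaction was started with ATP/substrate, run 20 min, stopped with 20% TCA/4 mM ATP, filtered, washed with 5% TCA and counted by scintillation.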

Aurora kinase A = target: T2, Aurora kinase A (Homo sapiens, UniProt O14965); test: Inhibition of Aurora A by spectrophotometry
T2 sequence (O14965 whole entry): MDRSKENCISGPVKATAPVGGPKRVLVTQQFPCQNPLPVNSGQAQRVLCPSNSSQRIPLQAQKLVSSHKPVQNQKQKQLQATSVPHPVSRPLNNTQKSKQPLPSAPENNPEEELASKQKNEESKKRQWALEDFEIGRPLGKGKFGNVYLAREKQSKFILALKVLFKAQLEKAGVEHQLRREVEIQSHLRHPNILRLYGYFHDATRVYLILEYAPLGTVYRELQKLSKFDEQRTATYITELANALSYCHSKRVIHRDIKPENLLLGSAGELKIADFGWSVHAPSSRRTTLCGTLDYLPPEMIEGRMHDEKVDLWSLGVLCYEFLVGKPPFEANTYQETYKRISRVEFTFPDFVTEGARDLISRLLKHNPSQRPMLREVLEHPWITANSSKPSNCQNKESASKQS

[3] = target: Tyrosine-protein kinase JAK2 (Homo sapiens, UniProt O60674); test: Inhibition of JAK2 by spectrophotometry
[4] = target: T3, Interleukin-1 receptor-associated kinase 4 (Homo sapiens, UniProt Q9NWZ3); test: Inhibition of IRAK4 by spectrophotometry
T3 sequence (Q9NWZ3 whole entry): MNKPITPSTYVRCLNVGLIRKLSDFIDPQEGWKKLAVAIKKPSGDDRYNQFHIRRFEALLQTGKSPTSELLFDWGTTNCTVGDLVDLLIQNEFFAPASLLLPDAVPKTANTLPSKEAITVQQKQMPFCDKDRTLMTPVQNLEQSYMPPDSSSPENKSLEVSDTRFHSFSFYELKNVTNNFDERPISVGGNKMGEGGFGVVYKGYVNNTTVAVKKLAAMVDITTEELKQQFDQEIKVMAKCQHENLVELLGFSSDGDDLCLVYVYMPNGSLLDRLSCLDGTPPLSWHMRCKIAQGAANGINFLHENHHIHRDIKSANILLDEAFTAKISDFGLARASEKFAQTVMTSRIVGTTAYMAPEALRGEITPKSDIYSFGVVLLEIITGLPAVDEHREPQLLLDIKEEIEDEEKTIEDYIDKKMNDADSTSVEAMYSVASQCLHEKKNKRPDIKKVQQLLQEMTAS

[5] = Clearance in iv dosed rat; format: ADME, organism-based; settings: in vivo
[6] = Half life in iv dosed rat; format: ADME, organism-based; settings: in vivo
MV4-11 = test: Cytotoxicity against human MV411 cells

Mast/stem cell growth factor receptor Kit, sequence (P10721 whole entry, the tested form may be a part): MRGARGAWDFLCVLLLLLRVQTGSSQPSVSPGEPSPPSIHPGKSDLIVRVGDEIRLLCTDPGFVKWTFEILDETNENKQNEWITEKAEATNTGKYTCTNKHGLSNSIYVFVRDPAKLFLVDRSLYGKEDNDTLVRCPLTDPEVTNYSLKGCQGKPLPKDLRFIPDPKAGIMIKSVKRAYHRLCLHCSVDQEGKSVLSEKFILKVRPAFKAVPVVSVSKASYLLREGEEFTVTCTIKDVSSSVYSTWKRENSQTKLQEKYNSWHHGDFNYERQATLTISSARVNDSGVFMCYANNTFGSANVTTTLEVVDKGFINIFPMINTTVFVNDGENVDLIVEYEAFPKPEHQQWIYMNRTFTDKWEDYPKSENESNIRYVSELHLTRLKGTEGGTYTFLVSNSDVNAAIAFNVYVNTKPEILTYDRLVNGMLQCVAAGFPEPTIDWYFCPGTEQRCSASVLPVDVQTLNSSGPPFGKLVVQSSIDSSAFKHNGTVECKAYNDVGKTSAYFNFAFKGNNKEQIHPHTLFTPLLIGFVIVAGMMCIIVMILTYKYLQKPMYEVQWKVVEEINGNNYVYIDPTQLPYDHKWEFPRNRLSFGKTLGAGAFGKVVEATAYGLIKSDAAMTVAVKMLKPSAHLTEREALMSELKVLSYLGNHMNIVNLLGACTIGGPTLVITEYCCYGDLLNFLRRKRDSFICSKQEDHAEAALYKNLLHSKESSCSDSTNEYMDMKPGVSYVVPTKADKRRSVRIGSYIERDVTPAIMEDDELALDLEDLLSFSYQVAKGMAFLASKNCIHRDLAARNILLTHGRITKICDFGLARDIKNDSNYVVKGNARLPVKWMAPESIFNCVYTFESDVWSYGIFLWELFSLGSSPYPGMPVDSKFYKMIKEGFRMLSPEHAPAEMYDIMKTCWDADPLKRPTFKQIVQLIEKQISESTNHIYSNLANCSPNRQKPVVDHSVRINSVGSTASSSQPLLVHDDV
Tyrosine-protein kinase JAK2, sequence (O60674 whole entry): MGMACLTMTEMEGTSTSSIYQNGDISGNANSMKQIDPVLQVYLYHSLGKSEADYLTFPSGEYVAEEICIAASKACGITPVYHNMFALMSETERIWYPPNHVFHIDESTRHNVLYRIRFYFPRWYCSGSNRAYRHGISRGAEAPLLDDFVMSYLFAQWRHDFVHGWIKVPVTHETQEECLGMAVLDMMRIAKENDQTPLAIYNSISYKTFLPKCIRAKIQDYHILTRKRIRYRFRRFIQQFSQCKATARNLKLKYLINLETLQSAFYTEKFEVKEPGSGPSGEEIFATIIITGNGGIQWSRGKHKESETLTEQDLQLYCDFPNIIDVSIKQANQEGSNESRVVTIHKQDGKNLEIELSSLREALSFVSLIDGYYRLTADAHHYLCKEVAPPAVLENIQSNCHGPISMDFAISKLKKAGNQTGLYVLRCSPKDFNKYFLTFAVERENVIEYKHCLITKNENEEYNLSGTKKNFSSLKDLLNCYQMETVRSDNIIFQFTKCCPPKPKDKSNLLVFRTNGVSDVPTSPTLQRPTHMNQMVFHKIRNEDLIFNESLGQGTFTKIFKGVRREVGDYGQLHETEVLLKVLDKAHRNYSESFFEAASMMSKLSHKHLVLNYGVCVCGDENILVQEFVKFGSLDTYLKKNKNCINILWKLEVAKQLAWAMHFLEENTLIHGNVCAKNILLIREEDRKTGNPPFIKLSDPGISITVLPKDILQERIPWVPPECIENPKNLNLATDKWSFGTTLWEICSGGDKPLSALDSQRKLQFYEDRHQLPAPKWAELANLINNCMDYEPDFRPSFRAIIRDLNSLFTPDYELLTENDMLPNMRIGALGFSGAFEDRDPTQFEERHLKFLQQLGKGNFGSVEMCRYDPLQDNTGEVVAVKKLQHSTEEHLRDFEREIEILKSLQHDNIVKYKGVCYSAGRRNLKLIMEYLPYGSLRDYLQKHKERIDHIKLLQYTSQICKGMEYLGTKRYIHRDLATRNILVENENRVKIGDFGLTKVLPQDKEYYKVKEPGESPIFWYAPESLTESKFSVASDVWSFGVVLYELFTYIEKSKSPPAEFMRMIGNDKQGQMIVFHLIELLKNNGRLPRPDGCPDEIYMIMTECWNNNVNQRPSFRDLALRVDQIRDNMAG

Row | SMILES | Ki [1] [nM] | Ki [2] [nM] | Ki (Aurora kinase A) [nM] | Ki [3] [nM] | Ki [4] [nM] | clearance [5] [mL/min/kg] | half-life [6] [h] | IC50 (MV4-11) [nM]
1 | COc1cc(N2CCOCC2)ccc1Nc1nc(N)n(-c2ccc(C#N)cn2)n1 | 22 | 205 | 2600 | > 4000 | 340 | – | – | –
2 | Nc1nc(Nc2ccc(OCCCN3CCOCC3)cc2)nn1-c1ccccn1 | – | < 50 | – | – | – | 67.2 | 0.93 | –
3 | Nc1nc(Nc2cccc(C(=O)N3CCOCC3)c2)nn1-c1ccccn1 | – | 10 | – | – | – | 16.7 | 2.92 | –
4 | Nc1nc(Nc2ccc(C(O)CCCN3CCOCC3)cc2)nn1-c1ccccn1 (centres undefined) | – | < 50 | – | – | – | 17.7 | 1.03 | 1
5 | Nc1nc(Nc2ccc([C@H]3CC[C@@H](N4CCOCC4)CC3)cc2)nn1-c1ccccn1 | 5 | – | – | – | – | 77 | 1.6 | 1

Further lines, with some results ahead:

Row | Ki [1] [nM] | Ki [2] [nM] | Ki (Aurora kinase A) [nM] | Ki [3] [nM] | Ki [4] [nM] | clearance [5] [mL/min/kg] | half-life [6] [h] | SMILES | IC50 (MV4-11) [nM]
6 | 15 | 12 | > 7000 | > 4000 | 420 | – | – | COc1ccccc1Nc1nc(N)n(-c2ccccn2)n1 | –
7 | – | – | – | – | – | 84.4 | 2.54 | CN1CCN(c2ccc(Nc3nc(N)n(-c4ccccn4)n3)cc2)CC1 | 2
8 | – | 240 | – | – | – | 42.1 | 1.33 | CC(=O)Nc1ccc(Nc2nc(N)n(-c3ccccn3)n2)cc1 | 18
9 | 1 | 270 | 2100 | > 4000 | 78 | – | – | COc1ccccc1Nc1nc(N)n(-c2cc(NCCN(C)C)ncn2)n1 | –
10 | 18 | – | 2000 | > 4000 | 1200 | – | – | Nc1nc(Nc2ccccc2Cl)nn1-c1ccccn1 | –
11 | 15 | – | > 2500 | > 4000 | 36 | – | – | N#Cc1ccc(-n2nc(Nc3ccccc3Cl)nc2N)nc1 | –
